Data published in ChEMBL document CHEMBL2203123, “Synthesis and biological evaluation of some hydrazone derivatives as new anticandidal and anticancer agents” (Eur J Med Chem, 2012).
Values after ≈ are worked out from the molar mass of the structure shown.

Legend:
Cyberlindnera jadinii = test: Antifungal activity against Candida utilis NRRL Y-900 after 24 hrs by microdilution susceptibility assay; type: functional; conditions: Williopsis jadinii, NRRL Y-900, 24 h
In short: (§1)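 Broth microdilution in Mueller Hinton Broth, compounds from DMSO stocks diluted serially; inocula standardized to 10^6 CFU/mL (McFarland 0.5) from overnight MHB cultures. Plates held 37 °C for 24 h; MIC taken as first well without turbidity, aided by 1% tetrazolium violet added for 3 h at 37 °C. Ketoconazole reference.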

Salmonella typhimurium [1] = test: Genotoxicity against Salmonella typhimurium TA1535/pSK1002 assessed as induction ratio at 0.63 mg/ml by umuC assay in absence of S9 fraction; type: toxicity, organism-based; conditions: salmonella enterica subsp. enterica serovar typhimurium
In short: (§2)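 umuC Easy CS: TA1535/pSK1002 grown overnight in ampicillin TG medium at 37 °C, then exposed 2 h at 37 °C to compounds at 5, 2.5, 1.25, 0.63 mg/mL with or without S9. Diluted into fresh medium for 2 h growth (OD600), then β-galactosidase with ONPG 30 min at 28 °C, OD420. Positive controls 2-aminoanthracene (+S9), […] (−S9).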

Salmonella typhimurium [2] = test: Genotoxicity against Salmonella typhimurium TA98 assessed as fold increase in revertants at 0.3125 mg/ml after 90 mins by Ames MPF test in absence of S9 fraction relative to baseline; type: toxicity, organism-based; conditions: salmonella enterica subsp. enterica serovar typhimurium, 1.5 h
In short: (§3)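 Ames MPF fluctuation test, TA98 and TA100: overnight cultures reincubated 90 min, then exposed 90 min at 37 °C to compounds at 0.156-5 mg/mL (in DMSO) with or without 4.5% v/v S9; indicator medium added, 48 wells per sample scored yellow after 48 h, triplicate. Fold over baseline = mean positive wells / (mean of DMSO control + 1 SD).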

Salmonella typhimurium [3] = test: Genotoxicity against Salmonella typhimurium TA98 assessed as fold increase in revertants at 0.625 mg/ml after 90 mins by Ames MPF test in presence of S9 fraction relative to baseline; type: toxicity, organism-based; conditions: salmonella enterica subsp. enterica serovar typhimurium, s9, 1.5 h; in short: as §3
[4] = Genotoxicity against Salmonella typhimurium TA1535/pSK1002 assessed as induction ratio at 5 mg/ml by umuC assay in absence of S9 fraction; type: toxicity, organism-based; conditions: salmonella enterica subsp. enterica serovar typhimurium, Salmonella typhimurium TA1535/pSK1002 without S9 fraction; in short: as §2
Salmonella typhimurium [5] = test: Genotoxicity against Salmonella typhimurium TA100 assessed as fold increase in revertants at 0.3125 mg/ml after 90 mins by Ames MPF test in presence of S9 fraction relative to baseline; type: toxicity, organism-based; conditions: salmonella enterica subsp. enterica serovar typhimurium, s9, 1.5 h; in short: as §3
NIH3T3 = test: Cytotoxicity against mouse NIH/3T3 cells after 24 hrs by XTT assay; type: cell-based; conditions: NIH3T3, 24 h
In short: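 Mouse NIH3T3 fibroblasts grown in DMEM with fetal calf serum, penicillin/streptomycin, 37 °C, 5% CO2; 20,000 cells/well, treated after 24 h with 0.00316 µM-10 mM compound for 24 h. Viability via XTT (3 h, OD 480 nm, reference 680 nm); % inhibition computed and IC50 fitted by non-linear regression.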

A549 = test: Cytotoxicity against human A549 cells after 24 hrs by XTT assay; type: functional, cell-based; conditions: A549, 24 h
In short: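 A549 cells in RPMI 1640 with 10% fetal calf serum, penicillin/streptomycin, 37 °C, 5% CO2; 20,000 cells/well seeded, after 24 h exposed to compounds at 0.00316 µM-10 mM for 24 h. XTT mitochondrial activity read at 480 nm (reference 680 nm) after 3 h; % inhibition per concentration, IC50 by non-linear regression.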

Salmonella typhimurium [6] = test: Genotoxicity against Salmonella typhimurium TA98 assessed as fold increase in revertants at 2.5 mg/ml after 90 mins by Ames MPF test in presence of S9 fraction relative to baseline; type: toxicity, organism-based; conditions: salmonella enterica subsp. enterica serovar typhimurium, s9, 1.5 h; in short: as §3
Candida albicans = test: Antifungal activity against Candida albicans ATCC 10231 after 24 hrs by microdilution susceptibility assay; type: functional; conditions: ATCC 10231, 24 h; in short: as §1
Salmonella typhimurium [7] = test: Genotoxicity against Salmonella typhimurium TA100 assessed as fold increase in revertants at 0.156 mg/ml after 90 mins by Ames MPF test in absence of S9 fraction relative to baseline; type: toxicity, organism-based; conditions: salmonella enterica subsp. enterica serovar typhimurium, 1.5 h; in short: as §3
Salmonella typhimurium [8] = test: Genotoxicity against Salmonella typhimurium TA98 assessed as fold increase in revertants at 0.625 mg/ml after 90 mins by Ames MPF test in absence of S9 fraction relative to baseline; type: toxicity, organism-based; conditions: salmonella enterica subsp. enterica serovar typhimurium, 1.5 h; in short: as §3
Candida parapsilosis = test: Antifungal activity against Candida parapsilosis NRRL Y-12696 after 24 hrs by microdilution susceptibility assay; type: functional; conditions: Lodderomyces parapsilosis, NRRL Y-12696, 24 h; in short: as §1
[9] = Genotoxicity against Salmonella typhimurium TA1535/pSK1002 assessed as induction ratio at 1.25 mg/ml by umuC assay in absence of S9 fraction; type: toxicity, organism-based; conditions: salmonella enterica subsp. enterica serovar typhimurium, Salmonella typhimurium TA1535/pSK1002 without S9 fraction; in short: as §2
Salmonella typhimurium [10] = test: Genotoxicity against Salmonella typhimurium TA1535/pSK1002 assessed as growth factor ratio at 5 mg/ml by umuC assay in absence of S9 fraction; type: toxicity, organism-based; conditions: salmonella enterica subsp. enterica serovar typhimurium; in short: as §2
Salmonella typhimurium [11] = test: Genotoxicity against Salmonella typhimurium TA100 assessed as fold increase in revertants at 0.3125 mg/ml after 90 mins by Ames MPF test in absence of S9 fraction relative to baseline; type: toxicity, organism-based; conditions: salmonella enterica subsp. enterica serovar typhimurium, 1.5 h; in short: as §3
Salmonella typhimurium [12] = test: Genotoxicity against Salmonella typhimurium TA100 assessed as fold increase in revertants at 5 mg/ml after 90 mins by Ames MPF test in absence of S9 fraction relative to baseline; type: toxicity, organism-based; conditions: salmonella enterica subsp. enterica serovar typhimurium, 1.5 h; in short: as §3
[13] = Genotoxicity against Salmonella typhimurium TA1535/pSK1002 assessed as induction ratio at 0.63 mg/ml by umuC assay in presence of S9 fraction; type: toxicity, organism-based; conditions: salmonella enterica subsp. enterica serovar typhimurium, Salmonella typhimurium TA1535/pSK1002 with S9 fraction; in short: as §2
Salmonella typhimurium [14] = test: Genotoxicity against Salmonella typhimurium TA100 assessed as fold increase in revertants at 2.5 mg/ml after 90 mins by Ames MPF test in presence of S9 fraction relative to baseline; type: toxicity, organism-based; conditions: salmonella enterica subsp. enterica serovar typhimurium, s9, 1.5 h; in short: as §3
Salmonella typhimurium [15] = test: Genotoxicity against Salmonella typhimurium TA98 assessed as fold increase in revertants at 1.25 mg/ml after 90 mins by Ames MPF test in presence of S9 fraction relative to baseline; type: toxicity, organism-based; conditions: salmonella enterica subsp. enterica serovar typhimurium, s9, 1.5 h; in short: as §3
Salmonella typhimurium [16] = test: Genotoxicity against Salmonella typhimurium TA1535/pSK1002 assessed as induction ratio at 2.5 mg/ml by umuC assay in presence of S9 fraction; type: toxicity, organism-based; conditions: salmonella enterica subsp. enterica serovar typhimurium; in short: as §2
Nakaseomyces glabratus = test: Antifungal activity against Candida glabrata Anadolu University clinical isolate after 24 hrs by microdilution susceptibility assay; type: functional; in short: as §1
Salmonella typhimurium [17] = test: Genotoxicity against Salmonella typhimurium TA98 assessed as fold increase in revertants at 1.25 mg/ml after 90 mins by Ames MPF test in absence of S9 fraction relative to baseline; type: toxicity, organism-based; conditions: salmonella enterica subsp. enterica serovar typhimurium, 1.5 h; in short: as §3
Salmonella typhimurium [18] = test: Genotoxicity against Salmonella typhimurium TA1535/pSK1002 assessed as growth factor ratio at 1.25 mg/ml by umuC assay in absence of S9 fraction; type: toxicity, organism-based; conditions: salmonella enterica subsp. enterica serovar typhimurium; in short: as §2
Salmonella typhimurium [19] = test: Genotoxicity against Salmonella typhimurium TA1535/pSK1002 assessed as growth factor ratio at 5 mg/ml by umuC assay in presence of S9 fraction; type: toxicity, organism-based; conditions: salmonella enterica subsp. enterica serovar typhimurium; in short: as §2
[20] = Genotoxicity against Salmonella typhimurium TA1535/pSK1002 assessed as induction ratio at 1.25 mg/ml by umuC assay in presence of S9 fraction; type: toxicity, organism-based; conditions: salmonella enterica subsp. enterica serovar typhimurium, Salmonella typhimurium TA1535/pSK1002 with S9 fraction; in short: as §2

SMILES	MIC (Cyberlindnera jadinii) [µg/mL]	MIC (Candida albicans) [µg/mL]	MIC (Candida parapsilosis) [µg/mL]	Ratio (Salmonella typhimurium [1])	fold change (FC) (Salmonella typhimurium [2])	fold change (FC) (Salmonella typhimurium [3])	fold induction at 5 mg/ml [4]	fold change (FC) (Salmonella typhimurium [5])	IC50 (NIH3T3) [µM]	IC50 (A549) [µM]	fold change (FC) (Salmonella typhimurium [6])	fold change (FC) (Salmonella typhimurium [7])	fold change (FC) (Salmonella typhimurium [8])	fold induction at 1.25 mg/ml [9]	Ratio (Salmonella typhimurium [10])	fold change (FC) (Salmonella typhimurium [11])	fold change (FC) (Salmonella typhimurium [12])	fold induction at 0.63 mg/ml [13]	fold change (FC) (Salmonella typhimurium [14])	fold change (FC) (Salmonella typhimurium [15])	other results
Cn1nnnc1SCC(=O)N/N=C/c1ccccc1[N+](=O)[O-]	250 (≈ 778 µM)	500 (≈ 1560 µM)	500 (≈ 1560 µM)	1.509	1.63	1.78	1.43	1.08	2020	1600	2.22	1.67	1.47	1.51	1.281	1.67	1.33	1.23	2.2	2	Ratio (Salmonella typhimurium [16]): 1.014; MIC (Nakaseomyces glabratus): 250 µg/mL (≈ 778 µM); fold change (FC) (Salmonella typhimurium [17]): 2.78; Ratio (Salmonella typhimurium [18]): 1.022; Ratio (Salmonella typhimurium [19]): 0.913; fold induction at 1.25 mg/ml [20]: 1.18
COc1ccc(/C=N/NC(=O)CSc2nnnn2C)cc1	250 (≈ 816 µM)	500 (≈ 1630 µM)	250 (≈ 816 µM)	1.357	0.16	0.32	0.763	0.77	> 10000	> 10000	0.53	0.7	0.65	1.12	1.99	0.4	0.5	0.814	0.62	0.53	Ratio (Salmonella typhimurium [16]): 0.681; MIC (Nakaseomyces glabratus): 125 µg/mL (≈ 408 µM); fold change (FC) (Salmonella typhimurium [17]): 0.33; Ratio (Salmonella typhimurium [18]): 1.137; Ratio (Salmonella typhimurium [19]): 2.261; fold induction at 1.25 mg/ml [20]: 0.769
Cn1nnnc1SCC(=O)N/N=C/c1ccc(O)cc1	500 (≈ 1710 µM)	500 (≈ 1710 µM)	1000 (≈ 3420 µM)	1.181	0.13	0.32	0.661	0.63	632	> 10000	0.53	0.66	0.13	0.99	2.049	0.41	0	0.797	0.63	0.63	Ratio (Salmonella typhimurium [16]): 0.657; MIC (Nakaseomyces glabratus): 500 µg/mL (≈ 1710 µM); fold change (FC) (Salmonella typhimurium [17]): 0.13; Ratio (Salmonella typhimurium [18]): 1.098; Ratio (Salmonella typhimurium [19]): 2.139; fold induction at 1.25 mg/ml [20]: 0.699

Stronger by MIC (Cyberlindnera jadinii), values ahead:

MIC (Cyberlindnera jadinii) [µg/mL]	MIC (Candida albicans) [µg/mL]	MIC (Candida parapsilosis) [µg/mL]	SMILES	Ratio (Salmonella typhimurium [1])	fold change (FC) (Salmonella typhimurium [2])	fold change (FC) (Salmonella typhimurium [3])	fold induction at 5 mg/ml [4]	fold change (FC) (Salmonella typhimurium [5])	IC50 (NIH3T3) [µM]	IC50 (A549) [µM]	fold change (FC) (Salmonella typhimurium [6])	fold change (FC) (Salmonella typhimurium [7])	fold change (FC) (Salmonella typhimurium [8])	fold induction at 1.25 mg/ml [9]	Ratio (Salmonella typhimurium [10])	fold change (FC) (Salmonella typhimurium [11])	fold change (FC) (Salmonella typhimurium [12])	fold induction at 0.63 mg/ml [13]	fold change (FC) (Salmonella typhimurium [14])	fold change (FC) (Salmonella typhimurium [15])	other results
125 (≈ 391 µM)	125 (≈ 391 µM)	500 (≈ 1570 µM)	CN(C)c1ccc(/C=N/NC(=O)CSc2nnnn2C)cc1	1.36	1.27	1	0.565	0.47	316	100	1.14	1.9	1.59	1.13	2.781	1.19	0.81	0.704	0.15	0.86	Ratio (Salmonella typhimurium [16]): 0.598; MIC (Nakaseomyces glabratus): 50 µg/mL (≈ 157 µM); fold change (FC) (Salmonella typhimurium [17]): 0.64; Ratio (Salmonella typhimurium [18]): 1.191; Ratio (Salmonella typhimurium [19]): 2.82; fold induction at 1.25 mg/ml [20]: 0.67
125 (≈ 425 µM)	250 (≈ 849 µM)	1000 (≈ 3400 µM)	Cn1nnnc1SCC(=O)N/N=C/c1ccccc1F	1.312	1.59	1	0.321	0.51	2000	9000	1.57	0.23	0.64	1.02	3.877	0.06	0.17	0.936	0.95	1.28	Ratio (Salmonella typhimurium [16]): 0.352; MIC (Nakaseomyces glabratus): 250 µg/mL (≈ 849 µM); fold change (FC) (Salmonella typhimurium [17]): 0.32; Ratio (Salmonella typhimurium [18]): 1.084; Ratio (Salmonella typhimurium [19]): 2.579; fold induction at 1.25 mg/ml [20]: 0.548
